Experimental data reported in ChEMBL document CHEMBL3612031, “Incorporation of a Michael acceptor enhances the antitumor activity of triterpenoic acids” (Eur J Med Chem, 2015).
Activity calls are given as the source filed them. No cut-off for these calls is given here.

Assays:
Assay type in all cases: functional, cell-based
MCF7 [1] = assay: Cytotoxicity against human MCF7 cells assessed as cell survival after 96 hrs by SRB assay; details: for EC50: MCF7, 96 h
Summary of the method: (§1)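 Monolayers kept in RPMI 1640 with 10 % heat-inactivated FBS and penicillin/streptomycin, 37 °C, 5 % CO2. Exponentially growing cells seeded day 0 at densities avoiding confluence. After 24 h, serial dilutions 0-100 µM for 96 h, DMSO or DMF ≤0.5 % final. Fixed with 10 % TCA at 4 °C, stained 0.4 % SRB ~20 min, washed with 1 % acetic acid, dye dissolved in 10 mM Tris base, A570 read. Survival taken relative to untreated controls. EC50 fitted by two-parameter Hill equation, mean of three independent experiments each run in triplicate.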

HT-29 = assay: Cytotoxicity against human HT-29 cells assessed as cell survival after 96 hrs by SRB assay; details: for EC50: HT-29, 96 h; summary of the method: as §1
[2] = (§2) Cytotoxicity against human 518A2 cells assessed as cell survival after 96 hrs by SRB assay; details: 518A2, 96 h; summary of the method: as §1
8505C = assay: Cytotoxicity against human 8505C cells assessed as cell survival after 96 hrs by SRB assay; summary of the method: as §1
A549 = assay: Cytotoxicity against human A549 cells assessed as cell survival after 96 hrs by SRB assay; details: for EC50: A549, 96 h; summary of the method: as §1
518A2 = assay: as §2; summary of the method: as §1
MCF7 [3] = assay: Cytotoxicity against human MCF7 cells assessed as inhibition of cell proliferation after 3 days by radioactive thymidine incorporation assay; details: MCF7, 72 h

Structure (SMILES): COC(=O)[C@]12CC[C@@H](C)[C@H](C)[C@H]1C1=CC[C@@H]3[C@@]4(C)CC[C@H](O)C(C)(C)[C@@H]4CC[C@@]3(C)[C@]1(C)CC2 [METHYL URSOLATE]
- EC50 (MCF7 [1]): > 30 µM
- EC50 (HT-29): > 30 µM
- EC50 [2]: > 30 µM

Structure (SMILES): COC(=O)[C@@]1(C)CC[C@]2(C)CC[C@]3(C)C(=CC(=O)[C@@H]4[C@@]5(C)CCC(=O)C(C)(C)[C@@H]5CC[C@]43C)[C@@H]2C1
- EC50 (MCF7 [1]): 16.7 µM
- EC50 (HT-29): 26.7 µM
- EC50 (8505C): 20.5 µM
- EC50 (A549): 26.1 µM
- EC50 [2]: > 30 µM

Structure (SMILES): C=C1C[C@]2(C)[C@H]3C(=O)C=C4[C@@H]5C[C@@](C)(C(=O)OC)CC[C@]5(C)CC[C@@]4(C)[C@]3(C)CC[C@H]2C(C)(C)[C@H]1O
- Activity (MCF7 [1]): inactive
- Activity (HT-29): inactive
- Activity (8505C): inactive
- Activity (A549): inactive
- Activity (518A2): inactive

Structure (SMILES): COC(=O)[C@]12CC[C@@H](C)[C@H](C)[C@H]1C1=CC[C@@H]3[C@@]4(C)C[C@H](C)C(=O)C(C)(C)[C@@H]4CC[C@@]3(C)[C@]1(C)CC2
- Activity (MCF7 [1]): inactive
- Activity (HT-29): inactive
- Activity (8505C): inactive
- Activity (A549): inactive
- Activity (518A2): inactive

Structure (SMILES): C[C@H]1[C@H](C)CC[C@]2(C(=O)O)CC[C@]3(C)C(=CC[C@@H]4[C@@]5(C)CC[C@H](O)C(C)(C)[C@@H]5CC[C@]43C)[C@H]12 [URSOLIC ACID]
- EC50 (MCF7 [1]): 12.7 µM
- EC50 (HT-29): 10.6 µM
- EC50 (8505C): 13.5 µM
- EC50 (A549): 15.5 µM
- EC50 [2]: 14.7 µM

Structure (SMILES): C=C1C[C@]2(C)[C@H]3C(=O)C=C4[C@@H]5CC(C)(C)CC[C@]5(C(=O)OC)CC[C@@]4(C)[C@]3(C)CC[C@H]2C(C)(C)C1=O
- EC50 (8505C): 15.5 µM
- EC50 (A549): 17.9 µM
- EC50 [2]: 16.8 µM

Structure (SMILES): CC(=O)[C@@H]1CC[C@]2(C(=O)O)CC[C@]3(C)[C@H](CC[C@@H]4[C@@]5(C)CC[C@H](O)C(C)(C)[C@@H]5CC[C@]43C)[C@@H]12 [PLATANIC ACID]
- EC50 (MCF7 [1]): 1.55 µM
- EC50 (HT-29): 1.69 µM
- EC50 (8505C): 1.57 µM
- EC50 (A549): 1.54 µM
- EC50 [2]: 1.5 µM

Structure (SMILES): COC(=O)[C@]12CC[C@@H](C)[C@H](C)[C@H]1C1=CC(=O)[C@@H]3[C@@]4(C)CCC(=O)C(C)(C)[C@@H]4CC[C@@]3(C)[C@]1(C)CC2
- EC50 (MCF7 [1]): 4.24 µM
- EC50 (HT-29): 3.71 µM
- EC50 (8505C): 4.32 µM
- EC50 (A549): 3.83 µM
- EC50 [2]: 3.71 µM

Structure (SMILES): C=C1C[C@]2(C)[C@H]3CC=C4[C@@H]5CC(C)(C)CC[C@]5(C(=O)OC)CC[C@@]4(C)[C@]3(C)CC[C@H]2C(C)(C)C1=O
- EC50 (MCF7 [1]): > 30 µM
- EC50 (HT-29): > 30 µM
- EC50 (8505C): > 30 µM
- EC50 (A549): > 30 µM
- EC50 [2]: > 30 µM

Structure (SMILES): COC(=O)[C@]12CC[C@@H](C)[C@H](C)[C@H]1C1=CC(=O)[C@@H]3[C@@]4(C)CC[C@H](O)C(C)(C)[C@@H]4CC[C@@]3(C)[C@]1(C)CC2
- EC50 (MCF7 [1]): > 30 µM
- EC50 (HT-29): > 30 µM
- EC50 [2]: > 30 µM

Structure (SMILES): COC(=O)[C@]12CCC(C)(C)C[C@H]1C1=CC[C@@H]3[C@@]4(C)CC[C@H](O)C(C)(C)[C@@H]4CC[C@@]3(C)[C@]1(C)CC2 [METHYL OLEANOLATE]
- EC50 (MCF7 [1]): > 30 µM
- EC50 (HT-29): > 30 µM
- EC50 [2]: > 30 µM

Structure (SMILES): COC(=O)[C@]12CCC(C)(C)C[C@H]1C1=CC(=O)[C@@H]3[C@@]4(C)CC(Br)(Br)C(=O)C(C)(C)[C@@H]4CC[C@@]3(C)[C@]1(C)CC2
- Activity (MCF7 [1]): Active
- Activity (HT-29): Active
- Activity (8505C): Active
- Activity (A549): Active
- Activity (518A2): Active

Structure (SMILES): CC1(C)[C@@H](O)CC[C@]2(C)[C@H]3C(=O)C=C4[C@@H]5C[C@@](C)(C(=O)O)CC[C@]5(C)CC[C@@]4(C)[C@]3(C)CC[C@@H]12 [ENOXOLONE]
- EC50 (MCF7 [1]): 84.7 µM
- EC50 (HT-29): 80.1 µM
- EC50 (8505C): 86.5 µM
- EC50 (A549): 82.8 µM
- EC50 [2]: 83.9 µM

Structure (SMILES): COC(=O)[C@]12CC[C@@H](C)[C@H](C)[C@H]1C1=CC[C@@H]3[C@@]4(C)CC(Br)(Br)C(=O)C(C)(C)[C@@H]4CC[C@@]3(C)[C@]1(C)CC2
- Activity (MCF7 [1]): Active
- Activity (HT-29): Active
- Activity (8505C): Active
- Activity (A549): Active
- Activity (518A2): Active

Structure (SMILES): COC(=O)[C@]12CC[C@@H](C)[C@H](C)[C@H]1C1=CC(=O)[C@@H]3[C@@]4(C)CC(Br)(Br)C(=O)C(C)(C)[C@@H]4CC[C@@]3(C)[C@]1(C)CC2
- Activity (MCF7 [1]): Active
- Activity (HT-29): Active
- Activity (8505C): Active
- Activity (A549): Active
- Activity (518A2): Active

Structure (SMILES): C=C1C[C@]2(C)[C@H]3C(=O)C=C4[C@@H]5[C@@H](C)[C@H](C)CC[C@]5(C(=O)OC)CC[C@@]4(C)[C@]3(C)CC[C@H]2C(C)(C)C1=O
- EC50 (MCF7 [1]): 4.68 µM
- EC50 (HT-29): 3.16 µM
- EC50 (8505C): 1.62 µM
- EC50 (A549): 1.57 µM
- EC50 [2]: 1.51 µM

Structure (SMILES): CC1(C)CC[C@]2(C(=O)O)CC[C@]3(C)[C@H](C(=O)C=C4[C@@]5(C)C=C(C#N)C(=O)C(C)(C)[C@@H]5CC[C@]43C)[C@@H]2C1 [BARDOXOLONE]
- EC50 (MCF7 [3]): 0.16 µM

Structure (SMILES): C=C1C[C@]2(C)[C@H]3C(=O)C=C4[C@@H]5C[C@@](C)(C(=O)OC)CC[C@]5(C)CC[C@@]4(C)[C@]3(C)CC[C@H]2C(C)(C)C1=O
- EC50 (MCF7 [1]): 0.74 µM
- EC50 (HT-29): > 30 µM
- EC50 (8505C): > 30 µM
- EC50 (A549): > 30 µM
- EC50 [2]: > 30 µM

Structure (SMILES): C=C1C[C@]2(C)[C@H]3CC=C4[C@@H]5[C@@H](C)[C@H](C)CC[C@]5(C(=O)OC)CC[C@@]4(C)[C@]3(C)CC[C@H]2C(C)(C)C1=O
- EC50 (MCF7 [1]): 4.43 µM
- EC50 (HT-29): 1.35 µM
- EC50 (8505C): 6.1 µM
- EC50 (A549): 2.93 µM
- EC50 [2]: 2.16 µM

Structure (SMILES): CC1(C)CC[C@]2(C(=O)O)CC[C@]3(C)C(=CC[C@@H]4[C@@]5(C)CC[C@H](O)C(C)(C)[C@@H]5CC[C@]43C)[C@@H]2C1 [OLEANOLIC_ACID]
- EC50 (MCF7 [1]): > 30 µM
- EC50 (HT-29): > 30 µM
- EC50 (8505C): > 30 µM
- EC50 (A549): > 30 µM
- EC50 [2]: > 30 µM

Structure (SMILES): COC(=O)[C@@]1(C)CC[C@]2(C)CC[C@]3(C)C(=CC(=O)[C@@H]4[C@@]5(C)CC[C@H](O)C(C)(C)[C@@H]5CC[C@]43C)[C@@H]2C1
- EC50 (MCF7 [1]): > 30 µM
- EC50 (HT-29): > 30 µM
- EC50 (8505C): > 30 µM
- EC50 (A549): > 30 µM
- EC50 [2]: > 30 µM

Structure (SMILES): COC(=O)[C@]12CCC(C)(C)C[C@H]1C1=CC(=O)[C@@H]3[C@@]4(C)CC[C@H](O)C(C)(C)[C@@H]4CC[C@@]3(C)[C@]1(C)CC2
- EC50 (MCF7 [1]): 28.7 µM
- EC50 (HT-29): 27.6 µM
- EC50 [2]: > 30 µM

Structure (SMILES): COC(=O)[C@]12CCC(C)(C)C[C@H]1C1=CC(=O)[C@@H]3[C@@]4(C)CCC(=O)C(C)(C)[C@@H]4CC[C@@]3(C)[C@]1(C)CC2
- EC50 (MCF7 [1]): > 30 µM
